Series [1] concerns the target T1, Solute carrier family 2, facilitated glucose transporter member 1 (Homo sapiens) (UniProt P11166).
T1 sequence (whole entry): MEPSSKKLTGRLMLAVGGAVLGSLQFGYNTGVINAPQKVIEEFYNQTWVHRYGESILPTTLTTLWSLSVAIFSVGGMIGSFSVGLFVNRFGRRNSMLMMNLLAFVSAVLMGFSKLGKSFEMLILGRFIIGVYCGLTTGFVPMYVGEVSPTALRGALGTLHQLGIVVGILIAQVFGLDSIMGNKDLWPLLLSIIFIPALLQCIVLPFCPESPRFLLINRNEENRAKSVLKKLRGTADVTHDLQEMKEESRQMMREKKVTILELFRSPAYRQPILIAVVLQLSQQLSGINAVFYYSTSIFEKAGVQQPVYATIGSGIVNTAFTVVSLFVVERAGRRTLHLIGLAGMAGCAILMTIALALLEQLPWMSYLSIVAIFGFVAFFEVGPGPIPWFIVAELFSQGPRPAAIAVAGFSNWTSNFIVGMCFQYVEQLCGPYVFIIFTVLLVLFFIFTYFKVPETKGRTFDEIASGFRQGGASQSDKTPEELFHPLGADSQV
The series is described as follows: Binding affinity to GLUT1 in human A549 cells assessed as cytotoxicity by measuring reduction in cell viability at 12.5 uM measured after 2 hrs in presence of GLUT1 inhibitor STF-31 by CCK8 assay. Type of series: cell-based. The method, boiled down: (§1)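 A549 cells at 2×10^3/well, grown overnight, then preincubated 4 h in F12K/10% FBS with or without STF-31 (1 µM final). […] Incubated a further 2 h at 37 °C; viability by CCK-8.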

The target of series [2] is T1, Solute carrier family 2, facilitated glucose transporter member 1 (Homo sapiens). Nature of the series: Binding affinity to GLUT1 in human A549 cells assessed as cytotoxicity by measuring reduction in cell viability at 12.5 uM measured after 2 hrs in absence of GLUT1 inhibitor STF-31 by CCK8 assay. Type of series: cell-based. In outline: as §1
Series [3] has the same target. The series is described as follows: Binding affinity to GLUT1 in human A549 cells assessed as cytotoxicity by measuring reduction in cell viability at 40 umol/L measured up to 24 hrs in presence of 10% serum by CCK8 assay. The class given is cell-based.
The nature of series [4]: Drug uptake in tumor of Balb/c nu/nu mouse xenografted with human A549 cells expressing luciferase gene at 9 mg/kg, ip measured after 6 hrs by fluorescence assay. The note with it: in vivo. The class given is ADME, organism-based, Neoplasm.
Series [5] addresses T1, Solute carrier family 2, facilitated glucose transporter member 1 (Homo sapiens). Nature of the series: Binding affinity to GLUT1 in human A549 cells assessed as cytotoxicity by measuring cell viability at 12.5 uM measured after 2 hrs in absence of GLUT1 inhibitor STF-31 by CCK8 assay relative to control. Type of series: cell-based. In outline: as §1
Series [6] is described as follows: Stability of the compound in serum (unknown origin) measured up to 48 hrs. Type of series: ADME, cell-free.
For series [7], the system named is A549. Nature of the series: Antitumor activity against human A549 cells expressing luciferase gene xenografted in Balb/c nu/nu mouse assessed as increase in apoptotic cells at 9 mg/kg, ip administered every 2 days for seven times measured on day 14 by TUNEL assay. Type of series: functional, organism-based. In outline: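 Male BALB/c nu/nu mice, 4-6 weeks old, carrying subcutaneous A549-luciferase xenografts in the right back. Dosing started when tumors reached 100-200 mm³ (day 0), five per group. Peptide was given at 9 mg/kg i.p. in 200 µL every other day for 7 doses; PBS served as control. Bioluminescent imaging on day 14; tumor size and body weight tracked. Tumors fixed in paraformaldehyde, paraffin-sectioned, TUNEL-stained.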

For series [8], the system named is A549. The series is described as follows: Potency index, ratio of compound effect to R-lycosin-I effect for antitumor activity against human A549 cells expressing luciferase gene xenografted in Balb/c nu/nu mouse at 3 mg/kg administered intratumorally. Type of series: functional.
Series [9] is described as follows: Toxicity in Balb/c nu/nu mouse xenografted with human A549 cells expressing luciferase gene assessed as effect on kidney at 9 mg/kg, ip administered every 2 days for seven times measured on day 14 by H and E staining based assay. The settings on record: in vivo, 48 h. The class given is organism-based. The method, boiled down:
(§2)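 Male BALB/c nu/nu mice bearing subcutaneous A549-luciferase xenografts received 9 mg/kg peptide i.p. (200 µL) every other day for seven doses, with a PBS control group of five. Heart, liver and kidney were fixed in 10% paraformaldehyde, sectioned and stained with H&E for histology.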

Series [10] deals with T1, Solute carrier family 2, facilitated glucose transporter member 1 (Homo sapiens). Nature of the series: Binding affinity to GLUT1 in human A549 cells assessed as cytotoxicity by measuring cell viability at 12.5 uM measured after 2 hrs in presence of GLUT1 inhibitor STF-31 by CCK8 assay relative to control. Type of series: cell-based. The method, boiled down: as §1
Series [11] in a line: Drug uptake in GLUT1 knockout out human A549 cells at 12.5 uM measured after 2 hrs using FITC-labelled compound by fluorescence assay. The class given is ADME, cell-based. The note with it: a549, 2 h. The method, boiled down: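 FITC-labelled peptide at 12.5 µM for 2 h, given to A549 cells and to A549 GLUT1-RNAi knockdown cells. Total and fluorescent cells counted by automated cell counter; n=3.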

The nature of series [12]: Toxicity in Balb/c nu/nu mouse xenografted with human A549 cells expressing luciferase gene assessed as effect on heart at 9 mg/kg, ip administered every 2 days for seven times measured on day 14 by H and E staining based assay. The class given is organism-based. The settings on record: in vivo, 48 h. In outline:
as §2

Series [13] deals with A549. The series is described as follows: Inhibition of colony formation in human A549 cells at 4 uM supplemented with fresh medium containing compounds every 7 days for 15 days by crystal violet staining based assay. Type of series: functional, cell-based. The method, boiled down: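 Cells seeded at 300 per plate in 6-well plates; after 36 h exposed to 4 μM peptide, re-added after 7 days. Incubated 15 days total at 37°C, 5% CO2, then colonies stained with 2% crystal violet and quantified; n=3.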

The nature of series [14]: Toxicity in Balb/c nu/nu mouse xenografted with human A549 cells expressing luciferase gene assessed as effect on liver at 9 mg/kg, ip administered every 2 days for seven times measured on day 14 by H and E staining based assay. The class given is organism-based. The note with it: in vivo, 48 h. In outline: as §2

The structures appear in SMILES notation. Activity calls are given as the source filed them. The calls are words filed in the database; no cut-off is given here. *1 amine or outer side, *2 acyl side, *3 side chain or, on linkers, in order; H or OH if unused. Where a SMILES comes first, the peptide text is derived from it. The star is where a group is joined. NH(CH2)3O(βDGlc) = OC[C@H]1O[C@@H](OCCCN*)[C@H](O)[C@@H](O)[C@@H]1O; Glutaryl = O=C(CCCC(=O)[*:2])[*:1]

In the case of `CC[C@H](C)[C@H](NC(=O)[C@H](Cc1ccccc1)NC(=O)[C@H](CCCNC(=N)N)NC(=O)[C@H](C)NC(=O)[C@@H](NC(=O)[C@H](CO)NC(=O)[C@H](CCCNC(=N)N)NC(=O)[C@H](CCSC)NC(=O)[C@H](C)NC(=O)[C@H](CCCNC(=N)N)NC(=O)[C@H](Cc1ccccc1)NC(=O)[C@H](Cc1c[nH]c2ccccc12)NC(=O)CNC(=O)[C@@H](N)CCCNC(=N)N)[C@@H](C)CC)C(=O)N[C@@H](C)C(=O)N[C@@H](CCCNC(=N)N)C(=O)N[C@@H](CCC(=O)O)C(=O)N[C@@H](CCCNC(=N)N)C(=O)N[C@@H](CC(C)C)C(=O)N[C@@H](CCCNC(=N)N)C(=O)N[C@@H](CCC(=O)O)C(=O)N[C@@H](Cc1cnc[nH]1)C(=O)N[C@@H](CC(C)C)C(=O)O` (H-RGWFRAMRSIARFIARERLREHL-OH), the result in [1] and in [2] was Active. Also, the outcome in series [3] was inactive.

Take `CC[C@H](C)[C@H](NC(=O)[C@H](Cc1ccccc1)NC(=O)[C@H](CCCNC(=N)N)NC(=O)[C@H](C)NC(=O)[C@@H](NC(=O)[C@H](CO)NC(=O)[C@H](CCCNC(=N)N)NC(=O)[C@H](CCSC)NC(=O)[C@H](C)NC(=O)[C@H](CCCNC(=N)N)NC(=O)[C@H](Cc1ccccc1)NC(=O)[C@H](Cc1c[nH]c2ccccc12)NC(=O)CNC(=O)[C@H](CCCNC(=N)N)NC(=O)CCCC(=O)NCCCO[C@@H]1O[C@H](CO)[C@@H](O)[C@H](O)[C@H]1O)[C@@H](C)CC)C(=O)N[C@@H](C)C(=O)N[C@@H](CCCNC(=N)N)C(=O)N[C@@H](CCC(=O)O)C(=O)N[C@@H](CCCNC(=N)N)C(=O)N[C@@H](CC(C)C)C(=O)N[C@@H](CCCNC(=N)N)C(=O)N[C@@H](CCC(=O)O)C(=O)N[C@@H](Cc1cnc[nH]1)C(=O)N[C@@H](CC(C)C)C(=O)O` ({NH(CH2)3O(βDGlc)-Glutaryl}-RGWFRAMRSIARFIARERLREHL-OH): the Drug uptake result in [4] is “Active”; in [11], “Not Active”. Also, the Activity in [5] is 54%; in [9], “Non-Toxic”; in [10], 40%; in series [12], “Non-Toxic”; in [14] it was “Non-Toxic”. Moreover, the Stability result in series [6] is “Stable”. Also, the result in series [7] was Active. The Ratio in series [8] amounted to 1.6. In series [13], the inhibition result was “Active”.

The values above are taken from ChEMBL document CHEMBL4334452, “Monosaccharide Analogues of Anticancer Peptide R-Lycosin-I: Role of Monosaccharide Conjugation in Complexation and the Potential of Lung Cancer Targeting and Therapy” (J Med Chem, 2019).
